# hERG rescue – compounds protecting human hERG from proarrhythmic drug block; Q12809; CHO-hERG, FluxOR thallium flux, dofetilide IC70 present; activation (rescue from dofetilide block), less the hit threshold, % at 10 µM; actives 0.51% (n = 310,000);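 active = activation above the mean of controls blocked by dofetilide plus 5 SD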;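 note: thallium influx through hERG after potassium depolarization seen as dye fluorescence rise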
# Kir21 inh – inhibitors of mouse Kir2.1 inward-rectifier potassium channel; actives 0.85% (n = 310,000); HEK293-Kir2.1, FluxOR thallium flux fluorescence; hits give low values; P35561; B-score at 10 µM; AID 1672;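 active = fluorescence ratio B-score at or below minus 3 SD of library scores, with starting-brightness B-score within 2 SD, cut at about -4.2 in these data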;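 note: channel flux triggered by added potassium and thallium sulfate stimulus; B-score of peak minus minimum fluorescence over baseline after thallium stimulus; more negative B-score means stronger Kir2.1 block with less thallium influx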
# KCNQ1 block – blocks the human KCNQ1 potassium channel; P51787; CHO-K1 KCNQ1, FluxOR thallium flux fluorescence; hits give high values; B-score at 10 µM; actives 1.3% (n = 310,000); AID 2642;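 active = compounds whose thallium flux B-score, printed positive for inhibition, exceeds three library SD while starting fluorescence stays within three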;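 note: channel opened by potassium depolarization with thallium stimulus after 20 min compound exposure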
# Target sequence (P51787 whole entry, looked up): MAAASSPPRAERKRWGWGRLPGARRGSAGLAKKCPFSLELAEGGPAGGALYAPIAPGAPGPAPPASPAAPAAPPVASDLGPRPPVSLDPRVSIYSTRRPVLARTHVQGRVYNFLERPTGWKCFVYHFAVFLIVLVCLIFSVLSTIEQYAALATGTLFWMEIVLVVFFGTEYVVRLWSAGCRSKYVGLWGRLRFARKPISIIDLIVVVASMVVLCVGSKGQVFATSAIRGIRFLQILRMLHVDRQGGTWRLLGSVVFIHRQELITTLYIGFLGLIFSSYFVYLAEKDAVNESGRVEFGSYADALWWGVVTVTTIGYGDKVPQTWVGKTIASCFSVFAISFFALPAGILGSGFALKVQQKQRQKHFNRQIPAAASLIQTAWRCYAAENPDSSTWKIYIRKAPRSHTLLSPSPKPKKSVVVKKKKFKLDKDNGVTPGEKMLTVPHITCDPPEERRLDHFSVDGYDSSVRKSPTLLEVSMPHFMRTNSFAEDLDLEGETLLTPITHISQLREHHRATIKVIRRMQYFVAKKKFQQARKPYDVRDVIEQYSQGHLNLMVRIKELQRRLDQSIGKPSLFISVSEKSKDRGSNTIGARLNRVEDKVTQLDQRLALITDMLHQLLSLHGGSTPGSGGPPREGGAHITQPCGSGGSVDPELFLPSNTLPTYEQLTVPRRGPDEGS
# KCNQ1 act – potentiates or activates the human KCNQ1 potassium channel; P51787; CHO-K1 KCNQ1, thallium flux FluxOR fluorescence; hits give high values; actives 0.35% (n = 310,000); B-score at 10 µM;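 active = fluorescence ratio B-score, a plate-corrected score, at least three library SD, with initial intensity B-score within 5 SD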
#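 assay system = CHO-K1 cells stably expressing KCNQ1 | medium = assay buffer, equal DMSO in all wells | timing = 37 °C overnight plating, 90-min dark dye load, 20-min compound pretreatment | measured by = kinetic FluxOR thallium fluorescence, 10-s 1-Hz baseline, 110-s post-stimulus read | measure = fluorescence change relative to baseline, converted to B score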
# KCNK3 block – human KCNK3 channel inhibition, primary screen; CHO-KCNK3 thallium flux, FluxOR fluorescence; hits give low values; B-score at 10 µM; actives 0.84% (n = 340,000); AID 602410;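 active = B-score under library mean minus 4 SD, starting fluorescence ratio at most library mean plus 5 SD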;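 note: more negative B-score means stronger inhibition of thallium flux through KCNK3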
# KCNK9 inh-1 – human KCNK9 channel inhibition. Q9NPC2. B-score at 10 µM. HEK293 KCNK9, FluxOR thallium flux fluorescence; hits give low values. actives 1.2% (n = 310,000);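 active = ratio B-score over 3 SD below the library mean, with starting fluorescence within 5 SD of its mean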;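 note: negative B-score means less thallium flux so channel inhibition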
# hERG inh – blocks human hERG, in counter-screen for Kir2.1 inhibitors; shares compounds with Kir21 inh; hERG-expressing cells, thallium flux; inhibition, % at 10 µM; actives 20% (n = 320);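 note: host cells are CHO cells stably expressing hERG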
# KCNK9 inh-2 – human KCNK9 off-target activity of Kir2.1 blockers | shares compounds with Kir21 inh | KCNK9-expressing cells, ion flux inhibition | inhibition, % at 10 µM | actives 5% (n = 320)
# Kir2-1 patch inh – mouse Kir2.1 inward rectifier channel inhibition; inhibition, % at 25 µM; actives 71% (n = 320); shares compounds with Kir21 inh; Kir2.1 cells, automated patch-clamp current inhibition
# * hit, by the source's call; i = inactive; . = no result given. In the library only some 3.7% were active in any assay of this set; here they are far more common. Unless noted, the rule behind the calls is not given here.
SMILES,hERG rescue,Kir21 inh,KCNQ1 block,KCNQ1 act,KCNK3 block,KCNK9 inh-1,hERG inh,KCNK9 inh-2,Kir2-1 patch inh
CCOc1ccc(Nc2nc(N)c3ccccc3n2)cc1,-9.5,-9.87*,i,i,i,i,i,i,69.7%*
Oc1ccc(N=Nc2n[nH]c(-c3ccccc3)n2)cc1,-7.2,0.79,i,i,i,i,.,.,.
CCOC(=O)C1=C(C)NC(C)=C(C(=O)OCC)C1C(=O)OCC(=O)NCc1ccc(F)cc1,.,.,.,.,i,.,.,.,.
C=CCNc1cccc(Br)c1,-1.0,-0.33,i,i,i,i,.,.,.
CN1CCc2c(n(CC(O)CNCc3ccccc3)c3ccccc23)C1=O (stereo not drawn),-7.6,-6.02*,i,i,i,i,i,31.0%*,i
CC1CC(C)CN(C(=O)C(C)N2CCN(S(=O)(=O)c3cccs3)CC2)C1 (stereo not drawn),.,.,.,.,i,.,.,.,.
CCc1ccc(S(=O)(=O)NCCOc2cccc3cccnc23)cc1,-5.8,-6.97*,i,i,i,i,i,i,i
O=C(O)/C=C/C(=O)N1CCN(c2cccc(Cl)c2)CC1,-17.9,4.29,i,i,i,i,i,i,i
O=C(O)c1cccc(N2C(=O)c3cc([N+](=O)[O-])cc4cc([N+](=O)[O-])cc(c34)C2=O)c1,-5.2,-0.38,i,i,i,i,.,.,.
COc1ccccc1CCNC(=O)C(=O)NCC1OCCN1S(=O)(=O)c1ccc(OC)c(OC)c1 (stereo not drawn),-10.1,0.76,i,i,i,i,.,.,.
COc1cc(C)ccc1OCCCCNCc1ccccc1,-3.9,-5.78*,i,i,i,i,i,i,36.9%*
CCN(Cc1ccc(C#CCCO)cc1)CC1CCCN(CCc2cccc(F)c2)C1 (stereo not drawn),-4.0,-6.7*,i,i,i,i,55.0%*,i,13.7%*
COc1ccc2nc(N)sc2c1,-13.1,0.47,i,i,i,i,.,.,.
CCN(CCNCC(O)COc1ccccc1C(C)C)c1cccc(C)c1 (stereo not drawn),-21.4,-6.37*,i,i,i,i,61.0%*,i,i
O=C(Oc1ccc(-c2nnco2)cc1)C1CCN(C(=O)c2ccc(F)cc2)CC1,-3.8,0.37,i,i,i,i,.,.,.
Cc1onc(-c2ccccc2Cl)c1C(=O)c1ccccc1,-10.5,-6.37*,i,i,i,i,i,i,10.7%*
COc1ccc(CCNC(=O)C(C)SCc2ccccc2)cc1 (stereo not drawn),-10.3,-7.49*,i,i,i,i,i,i,56.0%*
CN(C)c1ccc(Nc2nc(N)c3ccccc3n2)cc1,-8.0,-7.52*,i,i,i,i,i,i,64.9%*
Cn1c(N)c(C(=O)CSc2nnc(C3CC3)n2Cc2ccccc2)c(=O)n(C)c1=O,.,.,.,.,i,.,.,.,.
Cc1ccc(CN2CCC(c3cc(-c4cccs4)n[nH]3)CC2)cc1,-14.1,-13.3*,i,i,i,i,72.0%*,i,37.4%*
Cc1cc(=O)c2c([nH]1)c(C)cc1[nH]c(C)c(C)c12,.,.,.,.,i,.,.,.,.
CC(C)(C)c1cc(Cl)ccc1OCCOCCN1CCCC1,-8.0,-9.63*,i,i,i,i,58.0%*,i,9.2%*
COc1ccc(Oc2c(-c3ccc(O)cc3O)n[nH]c2C)cc1,-9.9,-5.71*,i,i,i,i,i,i,0.2%*
OC1CCCN(Cc2ccc3ccc4cccc5ccc2c3c45)C1 (stereo not drawn),-3.9,-5.79*,i,i,i,i,48.0%*,i,i
Cc1cc(NC(=O)CSCC(=O)OC(C)C(=O)c2cc(C)c(C)cc2C)no1 (stereo not drawn),-8.6,-6.31*,i,i,i,i,i,i,17.6%*
SMILES,hERG rescue,Kir21 inh,KCNQ1 block,KCNQ1 act,KCNK3 block,KCNK9 inh-1,hERG inh,KCNK9 inh-2,Kir2-1 patch inh
Cc1ccc(C(=O)NNC(=S)NC(=O)c2ccccc2)cc1,23.0*,2.62,i,8*,i,i,i,i,i
O=C(CC12CC3CC(CC(C3)C1)C2)Nc1nncs1,-14.8,0.77,i,i,i,i,.,.,.
COc1ccc(CNC/C=C/c2ccccc2)cc1,-6.1,-11.7*,i,i,i,i,i,i,77.6%*
O=S(=O)(c1ccc(F)cc1)N1CCCc2ccccc21,-6.2,-5.99*,i,i,.,i,i,i,19.2%*
S=C(NCC1CCCO1)N1CCN(c2nc(-c3ccc(Cl)cc3)cs2)CC1 (stereo not drawn),-8.4,1.34,i,i,i,i,i,i,i
COc1ccc(Cl)cc1CC=NNC(=O)c1ccncc1,.,.,.,.,i,.,.,.,.
CCOC(=O)C1=C(COC(=O)Cc2c(F)cccc2Cl)NC(=O)NC1C (stereo not drawn),.,.,.,.,i,.,.,.,.
CSc1ccc(NC(=O)NCCCN2CCC(Cc3ccccc3)CC2)cc1,-19.8,-5.96*,i,i,i,i,75.0%*,i,20.4%*
NS(=O)(=O)c1ccc(N2CCOCC2)c(C(=O)NCc2ccc3c(c2)OCO3)c1,.,.,.,.,i,.,.,.,.
Brc1cnc2nc(SC/C=C/c3ccccc3)[nH]c2c1,-7.5,0.16,i,i,i,i,.,.,.
COc1cccc(OC)c1OCCOc1ccccc1OC(C)C,-8.1,-11.1*,i,i,i,i,i,i,42.5%*
Cc1ccccc1OCC(=O)N1CCCCCCC1,-11.6,0.02,i,i,i,i,.,.,.
O=C(/C=C/c1ccc(Cl)cc1Cl)c1nc2ccccc2[nH]1,-13.1,0.85,i,i,i,i,.,.,.
C=CCn1c(SCc2cccc(C#N)c2)nnc1-c1ccccc1O,-4.8,-5.86*,i,i,i,i,i,i,23.9%*
COc1ccc(Cl)c(N2CCN(CCCNC(=O)Nc3ccc(C)cc3)CC2)c1,-19.2,-6.35*,i,i,i,i,70.0%*,i,4.8%*

# Compound activity deposited in PubChem BioAssay by Johns Hopkins Ion Channel Center.
